# Hits are enriched below; roughly 3.6% of the tested compounds scored in any of these assays.
# HSF-1 act: increases HSF-1 driven luciferase reporter signal. NIH3T3-HGL HSF-1 luciferase reporter, MG132, 8 h; 100% = twice DMSO control signal. activation, % at 9 µM. hit rate 1.7% among 300,000;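 active means mean replicate activation of at least 50% with a set share of replicates each reaching 50%; inconclusive means only one of those two conditions met; inactive means mean below 50% and too few replicates reaching it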;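 further: 0% = median of the neutral control wells and 100% = twice that signal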
# SR-BI HDL uptake: inhibitors of mouse SR-BI mediated HDL lipid uptake; Q61009; ldlA[mSR-BI] CHO cells, DiI-HDL uptake fluorescence, 3 h; inhibition, % at 12.5 µM; hit rate 0.96% among 320,000;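 active means mean replicate inhibition of at least 70% and a set share of replicates each scoring 70 or more; inconclusive means meets just one of the two criteria; inactive means fails both criteria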;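 further: 0% = median of neutral control wells and 100% = median of positive control wells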
# Target sequence (Q61009 whole entry, looked up): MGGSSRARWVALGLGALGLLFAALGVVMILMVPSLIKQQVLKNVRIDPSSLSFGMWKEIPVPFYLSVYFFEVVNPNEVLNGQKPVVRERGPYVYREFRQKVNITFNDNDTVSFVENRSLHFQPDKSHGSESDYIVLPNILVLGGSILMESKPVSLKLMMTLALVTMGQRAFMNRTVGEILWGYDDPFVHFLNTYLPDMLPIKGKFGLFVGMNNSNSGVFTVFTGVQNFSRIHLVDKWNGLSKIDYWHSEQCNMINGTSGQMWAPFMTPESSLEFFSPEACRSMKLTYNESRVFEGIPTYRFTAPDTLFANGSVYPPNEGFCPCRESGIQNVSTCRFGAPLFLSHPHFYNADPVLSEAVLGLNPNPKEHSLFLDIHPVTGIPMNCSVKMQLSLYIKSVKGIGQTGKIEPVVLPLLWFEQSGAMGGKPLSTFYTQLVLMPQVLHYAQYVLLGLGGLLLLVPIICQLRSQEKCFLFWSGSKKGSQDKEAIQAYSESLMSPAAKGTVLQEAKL
# MITF act: MITF TRPM1 promoter activation in melanoma cells; SK-MEL-5 TRPM1-promoter luciferase, 24 h; % of positive control, neutral wells = 0; activation, % at 12.5 µM; AID 588334; hit rate 0.75% among 300,000;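 active means mean activation of at least 80% with every replicate also reaching 80%; inconclusive means mean reaches 80% but some replicate falls short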;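 further: 0% = neutral control wells and 100% = parthenolide positive control wells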
# SR-BI uptake up: SR-BI HDL lipid transfer activation; CHO ldlA[mSR-BI] cells, DiI-HDL uptake fluorescence, 3 h; 100 = double the neutral-control signal; activation, % at 12.5 µM; hit rate 0.096% among 320,000; AID 504775;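 active means mean replicate activation of at least 60% and every replicate at or above 60%; inconclusive means mean or all-replicate condition met, but not both; inactive means mean below 60% and not all replicates reaching 60%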;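 further: 0% = median plate neutral-control signal and 100% = twice that signal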
#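 Material: SR-BI-overexpressing, LDLR-lacking CHO cells | Dosing: Single compound concentration, delivered by pin transfer | Probe or stimulus: Labelled HDL, 10 µg/mL | Signal: Bottom-read cell fluorescence after medium removal, ex 550/em 595 nm | Schedule: 3 h, 37 °C | Evaluation: HDL uptake via cellular fluorescence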
# Wnt act: activators of Wnt/beta-catenin signaling | Wnt/beta-catenin reporter cell assay, activator, plate reader | hit rate 1.2% among 300,000 | activation, % at 9.35 µM | AID 743398; in the data active means activation above about 30%, passing the limit was not always enough; inconclusive means no clear call, values can overlap the other calls;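 further: 0% = neutral control wells and 100% = positive control wells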
# Starred values were filed as active, the others as inactive; ? = inconclusive; / = not tested or not shown.
SMILES,HSF-1 act,SR-BI HDL uptake,MITF act,SR-BI uptake up,Wnt act
Cc1cnc(NC(=O)/C=C/c2ccc(Br)o2)s1,26,-2,29,2,9
c1ccc(OCc2cc(-c3ccccc3)no2)cc1,61*,-3,71,3,?
Cc1cc(-c2ccccc2)nc(N/N=C/c2ccc([N+](=O)[O-])cc2)n1,-2,73*,9,-73,0
COc1ccc(N/C=C2\C(=O)CCc3c2oc2cc(Cl)c(O)c(Cl)c32)cc1,62*,5,0,-5,0
O=C(CS(=O)(=O)c1ccccc1)c1cc2cc(F)ccc2oc1=O,325*,-9,-1,9,/
O=C(N/N=C/c1ccncc1)c1cc2ccccc2cc1O,312*,36,14,-36,1
NS(=O)(=O)c1ccc(OCCCN2CCC(C(O)(c3ccccc3)c3ccccc3)CC2)cc1,/,/,/,/,-2
CCN(CC(=O)NCc1ccc(F)cc1)C(=O)/C=C/c1ccc(S(=O)(=O)N(CC)CC)cc1,-8,76*,-26,-76,0
CCOC(=O)[C@]12CCC=C1N(Cc1ccc(Cl)cc1Cl)C(=O)[C@H](CC(=O)NCCCOC)C2,/,/,/,/,-1
COc1cc(/C=N/NC(=O)c2ccncc2)ccc1OCC(=O)Nc1ccccc1,-1,/,99*,/,17
COc1ccc(NC(=O)c2sccc2-n2cccc2)cc1,32,43,2,-43,0
Cc1[nH]c2ccc(C(=O)NC3CCCC3)cc2c1C,/,22,/,-22,14
Cc1[nH]n(-c2ccccc2)c(=O)c1/C=N/NC(=O)c1ccc(O)cc1O,-3,44,-4,-44,/
COc1ccc(OC)c(CN2CCN(C(=O)c3cc(S(=O)(=O)N4CCOCC4)ccc3C)CC2)c1,/,/,/,/,3
Cc1ccc(Cc2c(-c3ccc(Cl)cc3)nc3c(Cl)cc(C(F)(F)F)cn23)cc1,/,/,/,/,-2
Cc1c(Br)cccc1NC(=O)C1(C)CCN1CCc1ccccc1 (configuration not stated),/,/,/,/,-3
CN1OC[C@@H]2CN(C(=O)c3ccc([N+](=O)[O-])cc3)[C@H](c3ccccc3Br)C[C@@H]21,/,/,/,/,-4
Cc1cccc(Nc2nnc(-c3ccc(N4CCOCC4)c([N+](=O)[O-])c3)c3ccccc23)c1,-12,73*,-15,-73,-10
O=C(Nc1ccn(Cc2ccccc2F)n1)c1ccc(COc2cccc(Br)c2)cc1,52*,24,7,-24,/
CCOc1cc(C=O)ccc1OCc1cc(=O)n2cc(C)ccc2n1,-10,2,-1,-2,-1
COc1ccccc1-c1nnc(-c2ccc(C)cc2)o1,?,3,/,-3,-1
Cc1ccc(-c2cc(C(=O)OCC(=O)NC3CC3)c3ccccc3n2)cc1,/,51,/,-51,13
C/C(=N\NC(=O)c1nnn(-c2nonc2N)c1CN(C)c1ccccc1)c1cccnc1,-10,-1,-1,1,34*
CN1CCCCC(NC(=O)COCc2ccccc2)C1=O (configuration not stated),/,/,/,/,5
Cc1sc(=NC(=O)c2ccco2)n(C)c1-c1ccccc1,23,-4,60,4,22
SMILES,HSF-1 act,SR-BI HDL uptake,MITF act,SR-BI uptake up,Wnt act
COc1cc(C(=O)N2CCCCC2c2cc(C(=O)Nc3ccccc3Cl)no2)cc(OC)c1C (configuration not stated),/,/,/,/,-2
Cc1ccc2c(c1)-c1nc3ccccc3cc1C2=NC1CCCCC1,/,-27,31,27,47*
C[C@@H]1ON(C)[C@H]2C[C@H]3c4cc(N5CCN(C)CC5)ccc4CCN3C[C@@H]12,/,/,/,/,-1
N#Cc1cnc(Nc2ccc(F)cc2)nc1N,72*,-4,/,4,1
Cc1ccc(S(=O)(=O)NNC(=O)c2cnn(-c3ccccc3)c2C(F)(F)F)cc1,-5,-19,/,19,5
COc1cc(OC)c(OC)cc1/C=C1\CCC/C(=C\c2cc(OC)c(OC)cc2OC)C1=O,21,44,-31,-44,3
O=[N+]([O-])c1ccc(C(=S)N2CCCC2)cc1,-12,-20,-6,20,37*
CCOc1cccc(C(=O)Nc2ccc3ccccc3c2)c1,16,42,/,-42,36*
CCN(C(=O)CSc1nc2cc(C(=O)OC)ccc2c(=O)n1Cc1ccco1)c1cccc(C)c1,143*,43,-9,-43,/
Cc1cc(Nc2ccc(Cl)c(C(F)(F)F)c2)cc(=O)n1-c1ccc(Cl)c(C(F)(F)F)c1,/,/,/,/,-5
